Assay results gathered from unrelated publications.
Each line is one published result; the experiments were not run side by side.
Target: Protein kinase C theta type (PRKCQ, Homo sapiens, UniProt Q04759)

| SMILES | assay | setting | remaining binding [%] |
| --- | --- | --- | --- |
| CN(C)CC#Cc1ccc(OCCCc2sc(N3CCc4cccc(C(=O)Nc5nc6ccccc6s5)c4C3)nc2C(=O)O)c(F)c1 | cell-free assay, competition with immobilised ligand | 1 µM | 92 |
| CN(C)c1ncc(F)c(-c2cnn3ncccc23)n1 | binding | 1 µM | 100 |
| CCN1CCN(Cc2ccc(C(=O)Nc3ccc(C)c(Oc4ccc5c(c4)CC(=O)N5)c3)cc2C(F)(F)F)CC1 | binding, competition with immobilised ligand | 1 µM | 100 |
| CC1CCCN1c1nccc(-c2cnn3ncccc23)n1 (stereo not shown) | binding | 1 µM | 100 |
| CCOCCn1cc(C(=O)Nc2ccc(-n3nc(-c4cccnc4)cc3C(F)(F)F)cn2)ccc1=O | cell-free assay, competition with immobilised ligand | 1 µM | 73 |
| O=C(Nc1c[nH]nc1C(=O)NC1CCNCC1)c1cc(F)cc(F)c1 | binding, competition with immobilised ligand | 1 µM | 100 |
| C[C@@H](c1ccc(-n2cnc3c(N)ncnc32)cc1)N1CCc2nn(C)c(Cc3ccccc3)c2C1=O | binding, competition with immobilised ligand | 0.1 µM | 100 |
| CS(=O)(=O)N1CCCC(NC(=O)[C@H](CCC2CCCCC2)NC(=O)c2ccc(CNC(=O)c3cnc4ccccn34)cc2)C1 (stereo partly shown) | cell-free assay, competition with immobilised ligand | 0.1 µM | 97 |
| CNC(=O)[C@@H]1CC[C@@H](n2c(-c3ccc4cnccc4c3)nc3ccc(C(=O)NCc4cccc(C(N)=O)c4)cc32)C1 | binding, competition with immobilised ligand | 1 µM | 63 |
| O=C(NCCCN1CCOCC1)c1ccc(Nc2nccc(-c3cc4ccccc4s3)n2)cc1 | binding, competition with immobilised ligand | 1 µM | 100 |
| C[C@@H]1CN(c2cc(-c3nn(C)c4ccc(OC5(C)CC5)cc34)ncn2)C[C@H](C)O1 | cell-free assay, competition with immobilised ligand | 1 µM | 91 |
| c1cnn2ncc(-c3ccnc(N4CCC45COC5)n3)c2c1 | binding | 1 µM | 86 |
| COc1ccc2c(c1)O[C@@H](c1ccc(OC)c(OC)c1)C[C@H]2NC(=O)C1(c2ccc3c(c2)OC(F)(F)O3)CC1 | cell-free assay, competition with immobilised ligand | 1 µM | 98 |
| O=C(c1ccc(Nc2nccc(-c3cc4ccccc4s3)n2)cc1)N1CCC(N2CCCC2)CC1 | binding, competition with immobilised ligand | 1 µM | 56 |
| CN(C)c1nccc(-c2cnc3ncccn23)n1 | binding | 1 µM | 75 |
| Cc1cc(NC(=O)c2cccc(S(F)(F)(F)(F)F)c2)cc(-n2ccn3nc(-c4cccnc4)cc23)c1 | cell-free assay, competition with immobilised ligand | 1 µM | 60.3 |
| C[C@H]1CCN(c2nccc(-c3cnn4ncccc34)n2)C1 | binding | 1 µM | 100 |
| O=C(c1ccc(Nc2ncc(Cl)c(-c3cc4ccccc4s3)n2)cc1)N1CCC(N2CCCC2)CC1 | binding, competition with immobilised ligand | 1 µM | 23 |
| N[C@H]1CCN(c2nccc(-c3cnn4ncccc34)n2)C1 | binding | 1 µM | 74 |
| C=CC(=O)N1CCC(C(=O)NCC(=O)N2CCN(c3nc(-c4cnc(N)nc4C(F)F)nc(N4CCOCC4)n3)CC2)CC1 | binding, competition with immobilised ligand | 1 µM | 83 |
| CO[C@H]1CC[C@H](CNc2ccc(S(=O)(=O)NC(=O)c3ccc(N4CCN(CC5=C(c6ccc(Cl)cc6)CC(C)(C)CC5)CC4)cc3Oc3cnc4[nH]ccc4c3)cc2[N+](=O)[O-])CC1 | cell-free assay, competition with immobilised ligand | 1 µM | 89 |
| CN(CCCC(F)(F)F)c1nccc(-c2cnn3ncccc23)n1 | binding | 1 µM | 100 |
